Data on 7 compounds can be found in ChEMBL document CHEMBL1152618, “PET-compatible endothelin receptor radioligands: synthesis and first in vitro and in vivo studies” (Bioorg Med Chem, 2009).

For data set [1], the target named is T1, Endothelin receptor type B (Mus musculus, UniProt P48302).
T1 sequence (P48302 whole entry): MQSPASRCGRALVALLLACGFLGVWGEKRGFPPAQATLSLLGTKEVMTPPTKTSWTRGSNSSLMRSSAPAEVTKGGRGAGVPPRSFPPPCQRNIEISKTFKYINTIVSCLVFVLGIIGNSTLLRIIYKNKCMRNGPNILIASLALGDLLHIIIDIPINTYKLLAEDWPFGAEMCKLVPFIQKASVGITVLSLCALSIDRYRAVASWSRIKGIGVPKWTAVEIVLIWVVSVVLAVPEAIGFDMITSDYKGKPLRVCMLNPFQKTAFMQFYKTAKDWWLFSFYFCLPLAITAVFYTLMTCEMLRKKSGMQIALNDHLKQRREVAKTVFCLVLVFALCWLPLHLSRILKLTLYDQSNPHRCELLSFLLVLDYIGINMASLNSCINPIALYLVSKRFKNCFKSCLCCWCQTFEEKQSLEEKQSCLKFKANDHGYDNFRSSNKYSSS
Kind of data set: Displacement of [125I]ET1 from endothelin B receptor in DBA mouse microsomes. The arrangement: species or system Microsome. Put shortly: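 Ventricular microsomes from DBA mice were prepared by homogenization and differential centrifugation in EDTA/HEPES/benzamidine buffers (pH 7.4). 10 µg membranes were incubated with 40 pM [125I]ET-1 and competitor (10 pM–100 µM) in Tris-HCl/154 mM NaCl/ascorbic acid (pH 7.4) at 37 °C for 4 h. Samples were filtered on GF/B and gamma counted. A two-site nonlinear fit gave the low-affinity IC50, which was converted to Ki by Cheng–Prusoff (KD 208 pM).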
Background: Displacement assays read how much labelled ligand stays bound in the presence of the test substance.

The nature of data set [2]: Biodistribution in C57BL/6 mouse duodenal wall content assessed as drug uptake index at 0.3 to 1 mmol/kg, iv after 30 mins. Conditions: in vivo, 0.5 h, in the assay text read “0.3 to 1 nmol/kg” for “0.3 to 1 mmol/kg”. It is filed as ADME, organism-based. Put shortly:
(§1)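 Adult C57BL/6 mice (male and female, 25–30 g), tail-vein cannulated under isoflurane/N2O/O2, allowed ~1 h recovery, conscious under light restraint. [18F]tracer 0.2–2.0 MBq (0.3–1.0 nmol/kg) given as iv bolus. Killed by iv pentobarbitone 200 mg/kg at 30 min. Duodenal contents were moved directly into weighed vials, and duodenal wall was blotted. Gamma counting. Uptake index = (cpm/g tissue)/(cpm injected/g body weight).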

The test system of data set [3] is Plasma. Put plainly: Stability in C57BL/6 mouse plasma assessed as compound remaining after 5 mins. It is filed as ADME, cell-free. Put shortly:
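C57BL/6 mice (adult, both sexes) were prepared as for biodistribution and given [18F]tracer as a 100 µl tail-vein bolus. Killed by iv pentobarbitone at 5 or 20 min. Cardiac blood was centrifuged, and plasma from two mice was pooled. After acetonitrile protein precipitation, supernatant was spiked with 10 µg unlabeled reference and analyzed by radio-RP-HPLC.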

The subject of data set [4] is Rattus norvegicus. Put plainly: Stability in Wistar rat assessed as compound remaining at 40 MBq, iv after 10 mins. It is filed as ADME, organism-based. Conditions: in vivo. The essentials: (§2)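 Single rat given 40 MBq [18F]tracer as an iv tail-vein bolus. Blood (600–800 µl) was drawn from a tail-artery catheter at 2.5, 10, 20 and 60 min and centrifuged to plasma. Proteins were precipitated with ice-cold acetonitrile. Supernatant was spiked with 10 µg unlabeled reference and analyzed by radio-RP-HPLC.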

Data set [5] deals with Plasma. Put plainly: Stability in Wistar rat plasma assessed as compound remaining at 19 MBq. It is filed as ADME, cell-free. The essentials: (§3)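 Plasma from one anesthetized male Wistar rat (350 g), taken by cardiac puncture and stored at −20 °C overnight. 0.5 ml samples were incubated with 19 MBq [18F]tracer at 37 °C for 1, 2.5, 20 and 60 min. Protein was precipitated with ice-cold acetonitrile and centrifuged. Pellet and supernatant radioactivity were measured for protein binding. Supernatant was analyzed by gradient radio-RP-HPLC (C18, water/acetonitrile with 0.1% TFA).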

Data set [6] is described as follows: Drug level in C57BL/6 mouse urine at 6.6 MBq, iv after 5 to 60 mins. The class given is ADME, organism-based. The settings on record: in vivo. The essentials: (§4)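 Female C57BL/6 mice (22–23 g) under isoflurane 2% anesthesia with tail-vein catheters were imaged two at a time in a quadHIDAC small-animal PET scanner. [18F]tracer (6.6 MBq in 100 µl, saline flush) was injected 30 s after acquisition start. List-mode data were collected for 2 h and reconstructed iteratively. Radioactivity (cps/ml) was read from ROIs over organs in five coronal planes.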

In data set [7] the test system is Plasma. Put plainly: Stability in plasma assessed as compound remaining after 20 mins.
Data set [8] is described as follows: Drug level in C57BL/6 mouse bile at 6.6 MBq, iv after 3 to 4 mins. The class given is ADME, organism-based. Conditions: in vivo. Put shortly:
as §4

The test system of data set [9] is Rattus norvegicus. Put plainly: Stability in Wistar rat assessed as compound remaining at 40 MBq, iv after 2.5 mins. It is filed as ADME, organism-based. The settings on record: in vivo. The essentials: as §2
Data set [10] relates to Plasma. Kind of data set: Protein binding in Wistar rat plasma at 19 MBq. It is filed as ADME, cell-free. Put shortly:
as §3

A short description of data set [11]: Biodistribution in C57BL/6 mouse duodenal content assessed as drug uptake index at 0.3 to 1 mmol/kg, iv after 30 mins. The class given is ADME, organism-based. Conditions: in vivo, 0.5 h, in the assay text read “0.3 to 1 nmol/kg” for “0.3 to 1 mmol/kg”. Put shortly:
as §1

What is called Ki is a dissociation constant, usually derived from enzyme kinetics or from competition with a known ligand. High values mean lower affinity, low ones higher affinity. As to `COc1ccc(C2(O)OC(=O)C(c3ccc4c(c3)OCO4)=C2Cc2cc(OC)c(OC)c(OCCOS(=O)(=O)c3ccc(C)cc3)c2)cc1` (stereo unspecified), the affinity in data set [1], expressed as Ki, was 1.26 nM. This lies in the single-digit nanomolar range.
Still for that read-out and setting: the figure for `COc1ccc(C2(O)OC(=O)C(c3ccc4c(c3)OCO4)=C2Cc2cc(OC)c(OC)c(OCCBr)c2)cc1` (stereo unspecified) is 170 nM; for `COc1ccc(C2(O)OC(=O)C(c3ccc4c(c3)OCO4)=C2Cc2cc(OC)c(OC)c(OCCF)c2)cc1` (stereo unspecified) it is 240 nM.
Turning to `COc1cc(CC2=C(c3ccc4c(c3)OCO4)C(=O)OC2(O)c2ccc(OCCBr)cc2)cc(OC)c1OC` (stereo unspecified), the inhibition constant Ki in data set [1] was found to be 72 nM.
`COc1cc(CC2=C(c3ccc4c(c3)OCO4)C(=O)OC2(O)c2ccc(OCCF)cc2)cc(OC)c1OC` (stereo unspecified) gave an inhibition constant Ki in data set [1] of 98 nM.
As for `COc1ccc(C2(O)OC(=O)C(c3ccc4c(c3)OCO4)=C2Cc2cc(OC)c(OC)c(OCC[18F])c2)cc1` (stereo unspecified), the Drug uptake in data set [2] is 9; in data set [6], 200 cps/ml; in data set [8], 6000 cps/ml; in [11] it was 33. Also, the Stability result in [3], in [4], in data set [5], in data set [7] and in data set [9] was “Stable” each time. The same compound registered a PPB in data set [10] of 4.6%.
Compound `COc1cc(CC2=C(c3ccc4c(c3)OCO4)C(=O)OC2(O)c2ccc(OCCOS(=O)(=O)c3ccc(C)cc3)cc2)cc(OC)c1OC` (stereo unspecified) displayed a Ki in data set [1] of 96 nM.
